ChEMBL document CHEMBL1687774, “Furanyl-rhodanines are unattractive drug candidates for development as inhibitors of bacterial RNA polymerase” (Antimicrob Agents Chemother, 2010)
Values after ≈ are worked out from the molar mass of the structure shown.

Key:
[1] = Inhibition of Escherichia coli RNA polymerase using Kool NC-45 universal RNA polymerase template
Summary of the method: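 In vitro E. coli RNA polymerase assay using the Kool NC-45 universal RNA polymerase template; IC50 determined.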

[2] = species: Sus scrofa; assay: Inhibition of pig Malate dehydrogenase at 100 uM
Summary of the method: (§1)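 Bovine chymotrypsin and porcine malate dehydrogenase specificity screens with compound at 100 μM; percent inhibition of enzyme activity.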

[3] = species: Bos taurus; assay: Inhibition of bovine Chymotrypsin at 100 uM; summary of the method: as §1
[4] = tested on: Staphylococcus aureus; assay: Antibacterial activity against Staphylococcus aureus SH1000 by microdilution method; type: functional
Summary of the method: (§2)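 MICs by broth microdilution in Mueller-Hinton broth following British Society for Antimicrobial Chemotherapy guidelines; where used, polymyxin B nonapeptide (4 μg/ml) was added together with the compound.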

[5] = tested on: Staphylococcus epidermidis; assay: Antibacterial activity against Staphylococcus epidermidis ATCC 11047 by microdilution method; type: functional; summary of the method: as §2
[6] = tested on: Escherichia coli; assay: Antibacterial activity against Escherichia coli 1411 by microdilution method; type: functional; summary of the method: as §2
[7] = tested on: Escherichia coli; assay: Antibacterial activity against Escherichia coli 1411 by microdilution method in presence of 4 ug/ml PMBN; type: functional; summary of the method: as §2
[8] = tested on: Escherichia coli; assay: Antibacterial activity against AcrAB-deficient Escherichia coli SM1411 by microdilution method; type: functional; summary of the method: as §2
[9] = tested on: Bacillus subtilis; assay: Antibacterial activity against Bacillus subtilis 1S34 by microdilution method; type: functional; summary of the method: as §2
[10] = tested on: Staphylococcus aureus; assay: Induction of membrane integrity loss in Staphylococcus aureus SH1000 at 4 times MIC after 10 mins by BacLight assay; type: functional
Summary of the method: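 Membrane integrity measured by BacLight fluorescence after S. aureus SH1000 was exposed to 4× MIC of compound for 10 min; expressed relative to the drug-free control (100%).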

[11] = tested on: Staphylococcus aureus; assay: Induction of membrane potential loss in Staphylococcus aureus SH1000 at 4 times MIC after 10 mins by DIS3 fluorescence assay; type: functional
Summary of the method: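 Membrane potential measured with the fluorescent dye DiSc3(5) after S. aureus SH1000 was exposed to 4× MIC of compound for 10 min; expressed relative to the drug-free control (100%).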

[12] = tested on: Bacillus subtilis; assay: Inhibition of DNA biosynthesis in Bacillus subtilis 1S34 assessed as induction in biosensor yorB promoter-luciferase reporter signal relative to untreated control; type: functional
Summary of the method: (§3)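 B. subtilis biosensor strains carry stress-responsive promoter-reporter constructs (parent 1S34). Value is the maximum reporter signal induced, as a ratio to the signal in noninduced control cultures.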

[13] = tested on: Bacillus subtilis; assay: Inhibition of RNA biosynthesis in Bacillus subtilis 1S34 assessed as induction in biosensor yvgS promoter-luciferase reporter signal relative to untreated control; type: functional; summary of the method: as §3
[14] = tested on: Bacillus subtilis; assay: Inhibition of Protein biosynthesis in Bacillus subtilis 1S34 assessed as induction in biosensor yheI promoter-luciferase reporter signal relative to untreated control; type: functional; summary of the method: as §3
[15] = tested on: Bacillus subtilis; assay: Inhibition of Cell envelope biosynthesis in Bacillus subtilis 1S34 assessed as induction in biosensor ypuA promoter-luciferase reporter signal relative to untreated control; type: functional; summary of the method: as §3
[16] = tested on: Bacillus subtilis; assay: Inhibition of Fatty acid biosynthesis in Bacillus subtilis 1S34 assessed as induction in biosensor fabHB promoter-luciferase reporter signal relative to untreated control; type: functional; summary of the method: as §3
[17] = species: Sus scrofa; assay: Inhibition of pig Malate dehydrogenase at 0.0472 uM
[18] = species: Bos taurus; assay: Inhibition of bovine Chymotrypsin at 0.0472 uM

Row | Structure (SMILES) | IC50 [1] | inhibition [2] | inhibition [3] | MIC [4] | MIC [5] | MIC [6] | MIC [7] | MIC [8] | MIC [9] | Activity [10] | Activity [11] | fold change (FC) [12] | fold change (FC) [13] | fold change (FC) [14] | fold change (FC) [15] | fold change (FC) [16] | inhibition [17] | inhibition [18]
1 | C=CCN1C(=O)/C(=C/c2ccc(-c3ccc(C(=O)O)cc3)o2)SC1=S | 37.3 µM | 96.3% | 67.4% | > 256 µg/mL | > 256 µg/mL | > 256 µg/mL | > 256 µg/mL | > 256 µg/mL | > 256 µg/mL |  |  |  |  |  |  |  |  | 
2 | O=C1NC(=S)S/C1=C\c1ccc([N+](=O)[O-])o1 | 32.2 µM | 99.7% | 49.4% | 4 µg/mL (≈ 15.6 µM) |  | 16 µg/mL (≈ 62.4 µM) | 2 µg/mL | 16 µg/mL (≈ 62.4 µM) | 1 µg/mL (≈ 3.9 µM) | 82.8% | 104.8% | 8 | 1.3 | 1.3 | 1 | 1.4 |  | 
3 | CO[C@H]1/C=C/O[C@@]2(C)Oc3c(C)c(O)c4c(O)c(c(/C=N/N5CCN(C)CC5)c(O)c4c3C2=O)NC(=O)/C(C)=C\C=C\[C@H](C)[C@H](O)[C@@H](C)[C@@H](O)[C@@H](C)[C@H](OC(C)=O)[C@@H]1C [RIFAMPIN] | 0.0115 µM |  |  |  |  |  |  |  |  |  |  |  |  |  |  |  | 8.3% | 7.8%
4 | O=C(O)CCCN1C(=O)/C(=C/c2ccc(-c3cccc(Cl)c3)o2)SC1=S | 16.3 µM | 88.1% | 96.7% | 4 µg/mL (≈ 9.81 µM) |  | > 128 µg/mL | 16 µg/mL | > 128 µg/mL | 1 µg/mL (≈ 2.45 µM) | 27.3% | 43.1% | 1.1 | 1 | 1.2 | 1 | 0.9 |  | 
5 | C/C=C/C/C=C(\C)C(O)CC/C(C)=C/C=C(\C)C(=O)c1c(O)cc([C@H](C)CC/C=C/NC(=O)OC)oc1=O (some centres undefined) [CORALLOPYRONIN A] | 0.726 µM |  |  |  |  |  |  |  |  |  |  |  |  |  |  |  |  | 
6 | CO[C@H]1/C=C/O[C@@]2(C)Oc3c(C)c(O)c4c(O)c(cc(O)c4c3C2=O)NC(=O)/C(C)=C\C=C\[C@H](C)[C@H](O)[C@@H](C)[C@@H](O)[C@@H](C)[C@H](OC(C)=O)[C@@H]1C [RIFAMYCIN] | 0.0086 µM |  |  |  |  |  |  |  |  |  |  |  |  |  |  |  |  | 
